Results taken from PMC4506215 (Nature, 2015).
Substitutions are numbered along the chain they refer to.

What was measured:
SRD5A = target: T1, SRD5A (Homo sapiens, UniProt P18405); test: Conversion of [3H]-AD to 5α-reduced androgens in LAPC4 cells; assay type: cell-based; settings: up to 100 μM
T1 sequence (P18405 1-259): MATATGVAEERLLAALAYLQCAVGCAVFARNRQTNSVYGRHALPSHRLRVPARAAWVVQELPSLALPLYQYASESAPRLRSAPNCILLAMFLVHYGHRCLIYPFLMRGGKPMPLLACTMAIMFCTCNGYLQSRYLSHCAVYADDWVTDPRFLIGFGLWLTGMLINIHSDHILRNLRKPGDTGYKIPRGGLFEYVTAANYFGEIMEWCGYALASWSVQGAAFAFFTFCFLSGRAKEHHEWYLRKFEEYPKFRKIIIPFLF
Outline: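 LAPC4 cells (IMDM, 10% FBS) seeded at 0.2 million/well for ~24 h, then given [3H]-AD mixed with unlabeled AD (final 100 nM, ~1,000,000 cpm/well) plus test compound at 37°C. Medium treated with β-glucuronidase (65°C, 2 h), extracted with ethyl acetate:isooctane (1:1), dried. Steroids separated by C18 reverse-phase HPLC, methanol/water gradient. Biological n=3; repeated three times.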

LNCaP cells = test: Cell proliferation assay, DHT-induced growth; assay type: cell-based; settings: DHT 0.5 nM, 2, 4 and 6 days
Outline: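 LNCaP cells (0.1 million/mL) in phenol red-free RPMI-1640 with 10% charcoal-stripped FBS plus androgen and/or test compound. Medium changed every other day. Cells lysed after 2, 4 or 6 days; growth measured as DNA content by Hoechst fluorescence. Two-tailed Student's t-test.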

[1] = patients, wide interpatient variability; cited from earlier work
[2] = target: T2, mutant AR (expressed in LNCaP) (Homo sapiens, UniProt P10275, T878A); test: cell-based; assay type: binding
T2 sequence (P10275 1-920 T878A): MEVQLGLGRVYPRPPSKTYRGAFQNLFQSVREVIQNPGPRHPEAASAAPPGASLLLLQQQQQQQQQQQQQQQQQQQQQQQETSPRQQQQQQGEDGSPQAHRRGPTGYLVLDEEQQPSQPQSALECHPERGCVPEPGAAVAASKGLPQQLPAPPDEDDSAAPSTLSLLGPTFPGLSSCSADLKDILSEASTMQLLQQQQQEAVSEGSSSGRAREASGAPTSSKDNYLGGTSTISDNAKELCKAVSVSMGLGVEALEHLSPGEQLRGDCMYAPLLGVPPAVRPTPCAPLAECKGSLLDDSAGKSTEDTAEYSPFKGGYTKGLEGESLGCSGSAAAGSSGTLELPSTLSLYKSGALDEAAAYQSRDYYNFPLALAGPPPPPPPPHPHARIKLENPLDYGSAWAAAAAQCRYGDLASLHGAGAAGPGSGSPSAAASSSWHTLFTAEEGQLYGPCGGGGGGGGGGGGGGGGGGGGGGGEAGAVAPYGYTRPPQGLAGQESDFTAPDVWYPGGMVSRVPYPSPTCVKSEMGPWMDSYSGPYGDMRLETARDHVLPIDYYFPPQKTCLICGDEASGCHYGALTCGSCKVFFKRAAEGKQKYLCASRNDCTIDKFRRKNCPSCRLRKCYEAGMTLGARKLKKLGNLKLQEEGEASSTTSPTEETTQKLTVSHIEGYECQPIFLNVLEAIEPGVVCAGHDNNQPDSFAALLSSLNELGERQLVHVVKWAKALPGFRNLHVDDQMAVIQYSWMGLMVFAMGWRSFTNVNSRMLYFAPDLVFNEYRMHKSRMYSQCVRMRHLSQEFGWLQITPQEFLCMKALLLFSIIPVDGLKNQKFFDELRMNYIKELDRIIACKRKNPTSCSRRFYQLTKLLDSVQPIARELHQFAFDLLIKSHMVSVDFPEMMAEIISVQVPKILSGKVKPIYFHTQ

[3] = target: T3, wild-type AR (expressed in LAPC4) (Homo sapiens, UniProt P10275); test: cell-based; assay type: binding
T3 sequence (P10275 1-920): T2 sequence (P10275 1-920 T878A) with A878T

metastatic CRPC = settings: cited from earlier work

CNC(=O)c1ccc(N2C(=S)N(c3ccc(C#N)c(C(F)(F)F)c3)C(=O)C2(C)C)cc1F [enzalutamide]
effect on conversion from AD to 5α-reduced androgens (SRD5A): no detectable effect
effect on DHT-stimulated cell growth (LNCaP cells): more potent than Abi

C[C@]12CC[C@H](O)CC1=CC[C@@H]1[C@@H]2CC[C@]2(C)C(c3cccnc3)=CC[C@@H]12 [Abi, abiraterone]
effect on conversion from AD to 5α-reduced androgens (SRD5A): no detectable effect
Cmax [1]: ~1000 nM
IC50 [2]: 418 nM
IC50 [3]: > 500 nM

CNC(=O)c1ccc2cc([C@@]3(O)CCn4cncc43)ccc2c1 [TAK-700]
survival in metastatic CRPC (metastatic CRPC): failed to prolong survival
